Peptide text beside a SMILES is read from it.

Type in all cases: tissue-based
In test [1] the target is Delta-type opioid receptor (Mus musculus, UniProt P32300). Description: Inhibitory potency against Opioid receptor delta 1 was determined in electrically induced smooth muscle contractions of mouse vas deferens (MVD). A digest of the protocol:
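Vas deferens from male ICR mice (25–40 g), in Mg-free oxygenated Krebs at 37 °C under 0.5 g tension. Transmural stimulation at 0.1 Hz, 2.0-ms pulses, supramaximal voltage. […] IC50 from Hill fit of mean data from at least four tissues.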

Test [2] deals with Mu-type opioid receptor (Rattus norvegicus, UniProt P33535). Description: Inhibition of binding of radioligand [3H]CTOP to Opioid receptor mu 1 in rat brain. In outline: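 Rat whole brain (less cerebellum) membranes, preincubated 30 min at 25 °C to strip endogenous peptides. Displacement of 0.5 nM [3H]CTOP in 50 mM Tris-HCl pH 7.4 containing BSA, bestatin, bacitracin, captopril and toluenesulfonyl fluoride; 10 concentrations over an 800-fold range; 3 h at 25 °C; filtration.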

The target in test [3] is Mu-type opioid receptor. Description: Inhibitory potency against Opioid receptor mu 1 was determined in electrically induced strips of guinea pig ileum (GPI). A digest of the protocol:
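Ileum longitudinal muscle–myenteric plexus strips from male Hartley guinea pigs (250–500 g), in oxygenated Krebs at 37 °C under 1 g tension. Transmural stimulation at 0.1 Hz, 0.4-ms pulses, supramaximal voltage. IC50 from Hill fit of mean data from at least four tissues.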

Test [4] addresses Delta-type opioid receptor (Rattus norvegicus, UniProt P33533). The test can be described thus: Inhibition of binding of radioligand [3H][p-Cl-phe]-DPDPE to Opioid receptor delta 1 in rat brain.

Chain of Delta-type opioid receptor (Rattus norvegicus, UniProt P33533) (P33533 whole entry): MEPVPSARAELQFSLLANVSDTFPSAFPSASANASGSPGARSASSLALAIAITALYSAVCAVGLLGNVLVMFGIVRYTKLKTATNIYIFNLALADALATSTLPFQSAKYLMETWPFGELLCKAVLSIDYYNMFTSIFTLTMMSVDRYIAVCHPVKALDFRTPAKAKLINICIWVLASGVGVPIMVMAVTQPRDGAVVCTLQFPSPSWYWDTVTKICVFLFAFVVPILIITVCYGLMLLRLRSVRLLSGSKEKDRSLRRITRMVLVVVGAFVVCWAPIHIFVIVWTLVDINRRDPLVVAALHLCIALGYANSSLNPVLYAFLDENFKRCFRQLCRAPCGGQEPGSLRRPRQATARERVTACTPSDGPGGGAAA
Chain of Delta-type opioid receptor (Mus musculus, UniProt P32300) (P32300 whole entry): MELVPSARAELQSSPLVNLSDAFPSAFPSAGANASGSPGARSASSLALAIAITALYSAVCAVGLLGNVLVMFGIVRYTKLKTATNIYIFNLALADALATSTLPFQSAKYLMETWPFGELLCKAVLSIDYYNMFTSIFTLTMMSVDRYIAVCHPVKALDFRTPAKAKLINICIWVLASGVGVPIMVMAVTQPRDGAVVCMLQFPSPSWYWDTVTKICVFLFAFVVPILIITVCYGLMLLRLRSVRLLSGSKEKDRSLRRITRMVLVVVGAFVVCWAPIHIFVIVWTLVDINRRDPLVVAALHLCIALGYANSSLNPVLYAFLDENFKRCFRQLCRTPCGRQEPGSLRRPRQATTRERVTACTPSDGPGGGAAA
Chain of Mu-type opioid receptor (Rattus norvegicus, UniProt P33535) (P33535 whole entry): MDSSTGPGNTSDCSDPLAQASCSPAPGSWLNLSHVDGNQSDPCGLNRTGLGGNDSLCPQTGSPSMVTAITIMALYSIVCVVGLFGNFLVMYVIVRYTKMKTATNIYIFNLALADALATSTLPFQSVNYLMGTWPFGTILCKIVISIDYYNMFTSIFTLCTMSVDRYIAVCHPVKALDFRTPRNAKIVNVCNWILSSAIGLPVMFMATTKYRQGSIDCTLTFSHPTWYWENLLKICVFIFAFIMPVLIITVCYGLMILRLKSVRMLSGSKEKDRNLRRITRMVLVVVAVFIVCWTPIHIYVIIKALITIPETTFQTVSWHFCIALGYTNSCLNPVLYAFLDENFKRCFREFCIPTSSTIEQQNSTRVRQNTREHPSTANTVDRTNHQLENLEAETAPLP

As a reminder, the IC50 is the concentration at which inhibition is half-maximal. A lower IC50 goes with higher potency. For the compound `CC1(C)SSC(C)(C)[C@@H](NC(=O)[C@@H](N)Cc2ccc(O)cc2)C(=O)NCC(=O)N[C@@H](Cc2ccc(Cl)cc2)C(=O)N[C@@H]1C(=O)N[C@@H](Cc1ccccc1)C(=O)O`, the 50% inhibitory concentration (IC50) stood at 0.17 nM in test [1], 1700 nM at Mu-type opioid receptor [2], 420 nM against Mu-type opioid receptor [3] and 0.4 nM in test [4].

With `CC1(C)SSC(C)(C)[C@@H](NC(=O)[C@@H](N)Cc2ccc(O)cc2)C(=O)NCC(=O)N[C@@H](Cc2ccc(F)cc2)C(=O)N[C@@H]1C(=O)N[C@@H](Cc1ccccc1)C(=O)O`, the IC50 is 0.016 nM in test [1], 1650 nM at Mu-type opioid receptor [2], 740 nM against Mu-type opioid receptor [3] and 0.43 nM in test [4].

Take `CC1(C)SSC(C)(C)[C@@H](NC(=O)[C@@H](N)Cc2ccc(O)cc2)C(=O)NCC(=O)N[C@@H](Cc2ccc(Br)cc2)C(=O)N[C@@H]1C(=O)N[C@@H](Cc1ccccc1)C(=O)O`: the IC50 in test [1] was determined as 0.18 nM; at Mu-type opioid receptor [2] it was 4200 nM; against Mu-type opioid receptor [3], 3400 nM; in test [4] it was 0.2 nM.

Consider `CC1(C)SSC(C)(C)[C@@H](NC(=O)[C@@H](N)Cc2ccc(O)cc2)C(=O)NCC(=O)N[C@@H](Cc2ccc(I)cc2)C(=O)N[C@@H]1C(=O)N[C@@H](Cc1ccccc1)C(=O)O`, for which the IC50 in test [1] stood at 0.8 nM; on Mu-type opioid receptor [2], 7300 nM; on Mu-type opioid receptor [3], 8700 nM; in test [4], 0.47 nM.

Compound `CC1(C)SSC[C@@H](C(=O)N[C@@H](Cc2ccccc2)C(=O)O)NC(=O)[C@H](Cc2ccccc2)NC(=O)CNC(=O)[C@@H]1NC(=O)[C@@H](N)Cc1ccc(O)cc1` (HELM PEPTIDE1{Y.[CC(C)(S[*:3])[C@@H](N[*:1])C(=O)[*:2]].G.F.C.F}$PEPTIDE1,PEPTIDE1,2:R3-5:R3$$$V2.0) registered an IC50 at Mu-type opioid receptor [3] of 83 nM.

For `CC1(C)SSC(C)(C)[C@@H](NC(=O)[C@@H](N)Cc2ccc(O)cc2)C(=O)NCC(=O)N[C@@H](Cc2ccccc2)C(=O)N[C@@H]1C(=O)N[C@@H](Cc1ccccc1)C(=O)O`, the IC50 was found to be 1.89 nM in test [1], 11400 nM on Mu-type opioid receptor [2], 5800 nM at Mu-type opioid receptor [3] and 4 nM in test [4].

For the origin of these results see ChEMBL document CHEMBL1130249, “Cyclic enkephalin analogues with exceptional potency and selectivity for delta-opioid receptors” (J Med Chem, 1997).
